Reference: ChEMBL document CHEMBL1138252, “Synthesis, in vitro inhibitory activity towards COX-2 and haemolytic activity of derivatives of esculentoside A” (Bioorg Med Chem Lett, 2007)

Legend:
[1] = target: T1, Prostaglandin G/H synthase 2 (Homo sapiens) (UniProt P35354); conditions: Spodoptera frugiperda; Sf9; at 10 µM;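 note: recombinant human COX2 made in Sf9 insect cells, read-out is reactive oxygen species formed on arachidonic acid stimulation, measured after 30 min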
T1 sequence (whole entry): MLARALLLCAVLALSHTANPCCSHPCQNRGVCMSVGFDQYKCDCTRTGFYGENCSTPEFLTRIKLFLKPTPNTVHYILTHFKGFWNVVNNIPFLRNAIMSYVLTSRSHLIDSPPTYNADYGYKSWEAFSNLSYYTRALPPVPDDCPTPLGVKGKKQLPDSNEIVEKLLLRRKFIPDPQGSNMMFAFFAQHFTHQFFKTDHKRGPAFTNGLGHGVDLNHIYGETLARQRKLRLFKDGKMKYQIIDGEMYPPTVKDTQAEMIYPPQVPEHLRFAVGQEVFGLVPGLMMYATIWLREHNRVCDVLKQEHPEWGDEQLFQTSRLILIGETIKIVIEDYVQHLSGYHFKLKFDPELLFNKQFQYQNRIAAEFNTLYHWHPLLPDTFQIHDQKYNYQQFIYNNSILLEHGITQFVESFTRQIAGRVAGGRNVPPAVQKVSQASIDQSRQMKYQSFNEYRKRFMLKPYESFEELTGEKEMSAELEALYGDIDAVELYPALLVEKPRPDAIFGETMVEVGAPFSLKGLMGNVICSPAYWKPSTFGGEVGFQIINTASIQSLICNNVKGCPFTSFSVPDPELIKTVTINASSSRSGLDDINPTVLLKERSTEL

[2] = Toxicity against new Zealand rabbit blood assessed as hemolysis after 60 mins; format: tissue-based, Oryctolagus cuniculus; conditions: read-out: HD50
Procedure, shortened: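 Erythrocytes washed three times in PBS (pH 7.4) and diluted to a 10% suspension. Compounds were dissolved in DMSO, then diluted with PBS to 2.5–250 µg/mL. Suspension was added, and samples were stirred and incubated 60 min at 37 °C with periodic stirring. After centrifugation at 3000 rpm for 5 min, supernatant A540 was read. Haemolysis % was calculated relative to distilled water (100%).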

SMILES | inhibition [1] | HC50 at 1 h [2]
COC(=O)[C@@H](C)NC(=O)[C@]12CC[C@](C)(C(=O)OC)C[C@H]1C1=CC[C@@H]3[C@@]4(C)C[C@H](O)[C@H](O[C@@H]5OC[C@@H](O[C@@H]6O[C@H](CO)[C@@H](O)[C@H](O)[C@H]6O)[C@H](O)[C@H]5O)[C@@](C)(CO)[C@@H]4CC[C@@]3(C)[C@]1(C)CC2 |  | > 274 µM
COC(=O)[C@@]1(C)CC[C@]2(C(=O)NCCCc3ccccc3)CC[C@]3(C)C(=CC[C@@H]4[C@@]5(C)C[C@H](O)[C@H](O[C@@H]6OC[C@@H](O[C@@H]7O[C@H](CO)[C@@H](O)[C@H](O)[C@H]7O)[C@H](O)[C@H]6O)[C@@](C)(CO)[C@@H]5CC[C@]43C)[C@@H]2C1 |  | < 2.6 µM
COC(=O)[C@@]1(C)CC[C@]2(C(=O)NCCO)CC[C@]3(C)C(=CC[C@@H]4[C@@]5(C)C[C@H](O)[C@H](O[C@@H]6OC[C@@H](O[C@@H]7O[C@H](CO)[C@@H](O)[C@H](O)[C@H]7O)[C@H](O)[C@H]6O)[C@@](C)(CO)[C@@H]5CC[C@]43C)[C@@H]2C1 |  | > 287 µM
COC(=O)[C@@H](CCSC)NC(=O)[C@]12CC[C@](C)(C(=O)OC)C[C@H]1C1=CC[C@@H]3[C@@]4(C)C[C@H](O)[C@H](O[C@@H]5OC[C@@H](O[C@@H]6O[C@H](CO)[C@@H](O)[C@H](O)[C@H]6O)[C@H](O)[C@H]5O)[C@@](C)(CO)[C@@H]4CC[C@@]3(C)[C@]1(C)CC2 |  | 203 µM
COC(=O)[C@@H](Cc1ccccc1)NC(=O)[C@]12CC[C@](C)(C(=O)OC)C[C@H]1C1=CC[C@@H]3[C@@]4(C)C[C@H](O)[C@H](O[C@@H]5OC[C@@H](O[C@@H]6O[C@H](CO)[C@@H](O)[C@H](O)[C@H]6O)[C@H](O)[C@H]5O)[C@@](C)(CO)[C@@H]4CC[C@@]3(C)[C@]1(C)CC2 |  | 204 µM
CNC(=O)[C@]12CC[C@](C)(C(=O)OC)C[C@H]1C1=CC[C@@H]3[C@@]4(C)C[C@H](O)[C@H](O[C@@H]5OC[C@@H](O[C@@H]6O[C@H](CO)[C@@H](O)[C@H](O)[C@H]6O)[C@H](O)[C@H]5O)[C@@](C)(CO)[C@@H]4CC[C@@]3(C)[C@]1(C)CC2 |  | 276 µM
COC(=O)[C@@]1(C)CC[C@]2(C(=O)On3nnc4ccccc43)CC[C@]3(C)C(=CC[C@@H]4[C@@]5(C)C[C@H](O)[C@H](O[C@@H]6OC[C@@H](O[C@@H]7O[C@H](CO)[C@@H](O)[C@H](O)[C@H]7O)[C@H](O)[C@H]6O)[C@@](C)(CO)[C@@H]5CC[C@]43C)[C@@H]2C1 |  | 55.2 µM
COC(=O)[C@@]1(C)CC[C@]2(C(=O)NCc3ccc(OC)cc3)CC[C@]3(C)C(=CC[C@@H]4[C@@]5(C)C[C@H](O)[C@H](O[C@@H]6OC[C@@H](O[C@@H]7O[C@H](CO)[C@@H](O)[C@H](O)[C@H]7O)[C@H](O)[C@H]6O)[C@@](C)(CO)[C@@H]5CC[C@]43C)[C@@H]2C1 | 56.8% | 12.7 µM
CCCNC(=O)[C@]12CC[C@](C)(C(=O)OC)C[C@H]1C1=CC[C@@H]3[C@@]4(C)C[C@H](O)[C@H](O[C@@H]5OC[C@@H](O[C@@H]6O[C@H](CO)[C@@H](O)[C@H](O)[C@H]6O)[C@H](O)[C@H]5O)[C@@](C)(CO)[C@@H]4CC[C@@]3(C)[C@]1(C)CC2 |  | 191 µM
COC(=O)[C@@H](Cc1c[nH]c2ccccc12)NC(=O)[C@]12CC[C@](C)(C(=O)OC)C[C@H]1C1=CC[C@@H]3[C@@]4(C)C[C@H](O)[C@H](O[C@@H]5OC[C@@H](O[C@@H]6O[C@H](CO)[C@@H](O)[C@H](O)[C@H]6O)[C@H](O)[C@H]5O)[C@@](C)(CO)[C@@H]4CC[C@@]3(C)[C@]1(C)CC2 | 47.7% | > 243 µM
COC(=O)[C@H](NC(=O)[C@]12CC[C@](C)(C(=O)OC)C[C@H]1C1=CC[C@@H]3[C@@]4(C)C[C@H](O)[C@H](O[C@@H]5OC[C@@H](O[C@@H]6O[C@H](CO)[C@@H](O)[C@H](O)[C@H]6O)[C@H](O)[C@H]5O)[C@@](C)(CO)[C@@H]4CC[C@@]3(C)[C@]1(C)CC2)C(C)C |  | > 266 µM
COC(=O)[C@@]1(C)CC[C@]2(C(=O)NCc3ccc(OC)c(OC)c3)CC[C@]3(C)C(=CC[C@@H]4[C@@]5(C)C[C@H](O)[C@H](O[C@@H]6OC[C@@H](O[C@@H]7O[C@H](CO)[C@@H](O)[C@H](O)[C@H]7O)[C@H](O)[C@H]6O)[C@@](C)(CO)[C@@H]5CC[C@]43C)[C@@H]2C1 | 19.4% | 215 µM
COC(=O)[C@@]1(C)CC[C@]2(C(=O)N(C(=O)NC3CCCCC3)C3CCCCC3)CC[C@]3(C)C(=CC[C@@H]4[C@@]5(C)C[C@H](O)[C@H](O[C@@H]6OC[C@@H](O[C@@H]7O[C@H](CO)[C@@H](O)[C@H](O)[C@H]7O)[C@H](O)[C@H]6O)[C@@](C)(CO)[C@@H]5CC[C@]43C)[C@@H]2C1 | 75% | < 2.4 µM
CCCCNC(=O)[C@]12CC[C@](C)(C(=O)OC)C[C@H]1C1=CC[C@@H]3[C@@]4(C)C[C@H](O)[C@H](O[C@@H]5OC[C@@H](O[C@@H]6O[C@H](CO)[C@@H](O)[C@H](O)[C@H]6O)[C@H](O)[C@H]5O)[C@@](C)(CO)[C@@H]4CC[C@@]3(C)[C@]1(C)CC2 |  | 15.8 µM

Further lines, with some results ahead:

inhibition [1] | SMILES | HC50 at 1 h [2]
58.1% | COC(=O)[C@@]1(C)CC[C@]2(C(=O)NCc3ccc(F)cc3)CC[C@]3(C)C(=CC[C@@H]4[C@@]5(C)C[C@H](O)[C@H](O[C@@H]6OC[C@@H](O[C@@H]7O[C@H](CO)[C@@H](O)[C@H](O)[C@H]7O)[C@H](O)[C@H]6O)[C@@](C)(CO)[C@@H]5CC[C@]43C)[C@@H]2C1 | 94.5 µM
94.7% | COC(=O)[C@@]1(C)CC[C@]2(C(=O)NCCc3ccccc3)CC[C@]3(C)C(=CC[C@@H]4[C@@]5(C)C[C@H](O)[C@H](O[C@@H]6OC[C@@H](O[C@@H]7O[C@H](CO)[C@@H](O)[C@H](O)[C@H]7O)[C@H](O)[C@H]6O)[C@@](C)(CO)[C@@H]5CC[C@]43C)[C@@H]2C1 | 21.3 µM
21.7% | COC(=O)[C@@]1(C)CC[C@]2(C(=O)O)CC[C@]3(C)C(=CC[C@@H]4[C@@]5(C)C[C@H](O)[C@H](O[C@@H]6OC[C@@H](O[C@@H]7O[C@H](CO)[C@@H](O)[C@H](O)[C@H]7O)[C@H](O)[C@H]6O)[C@@](C)(CO)[C@@H]5CC[C@]43C)[C@@H]2C1 | 186 µM
82.9% | COC(=O)[C@@]1(C)CC[C@]2(C(=O)NCc3ccccc3Cl)CC[C@]3(C)C(=CC[C@@H]4[C@@]5(C)C[C@H](O)[C@H](O[C@@H]6OC[C@@H](O[C@@H]7O[C@H](CO)[C@@H](O)[C@H](O)[C@H]7O)[C@H](O)[C@H]6O)[C@@](C)(CO)[C@@H]5CC[C@]43C)[C@@H]2C1 | 42.8 µM
126% | COC(=O)[C@@]1(C)CC[C@]2(C(=O)NCc3ccc(Cl)cc3)CC[C@]3(C)C(=CC[C@@H]4[C@@]5(C)C[C@H](O)[C@H](O[C@@H]6OC[C@@H](O[C@@H]7O[C@H](CO)[C@@H](O)[C@H](O)[C@H]7O)[C@H](O)[C@H]6O)[C@@](C)(CO)[C@@H]5CC[C@]43C)[C@@H]2C1 | < 2.6 µM
4.6% | COC(=O)[C@@]1(C)CC[C@]2(C(=O)N3CCNCC3)CC[C@]3(C)C(=CC[C@@H]4[C@@]5(C)C[C@H](O)[C@H](O[C@@H]6OC[C@@H](O[C@@H]7O[C@H](CO)[C@@H](O)[C@H](O)[C@H]7O)[C@H](O)[C@H]6O)[C@@](C)(CO)[C@@H]5CC[C@]43C)[C@@H]2C1 | 
26.9% | COC(=O)[C@@]1(C)CC[C@]2(C(=O)NCc3ccccc3)CC[C@]3(C)C(=CC[C@@H]4[C@@]5(C)C[C@H](O)[C@H](O[C@@H]6OC[C@@H](O[C@@H]7O[C@H](CO)[C@@H](O)[C@H](O)[C@H]7O)[C@H](O)[C@H]6O)[C@@](C)(CO)[C@@H]5CC[C@]43C)[C@@H]2C1 | 136 µM
